Experimental data: ChEMBL document CHEMBL1128642, “Discovery of an orally bioavailable NK1 receptor antagonist, (2S,3S)-(2-methoxy-5-tetrazol-1-ylbenzyl)(2-phenylpiperidin-3-yl)amine (GR203040), with potent antiemetic activity” (J Med Chem, 1995)

How the values were obtained:
[1] = Partition coefficient (logD); type: physicochemical; conditions: octanol/water
[2] = Compound was evaluated in vivo for plasma clearance in dog after intravenous dose at 2 mg/Kg; type: ADME, organism-based, Canis lupus familiaris; conditions: read-out: Clp
Summary of the method: (§1)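 Beagle dogs, iv then oral crossover at 2 mg/kg with wash-out between doses. Blood drawn predose and at 0.08–8 h; plasma prepared at about 5 °C. Parent compound measured by solid-phase extraction and reversed-phase HPLC-UV. Plasma clearance taken from iv dosing; oral bioavailability F calculated from both routes.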

[3] = Oral bioavailability in dog; type: ADME, organism-based, Canis lupus familiaris; conditions: in vivo; summary of the method: as §1
Canis familiaris = species: Canis familiaris; assay: In vitro metabolic turnover (% parent lost) after exposure to dog hepatic microsomes (hepatic first pass metabolism); type: functional; conditions: Canis lupus familiaris, Liver
Summary of the method: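 Dog liver microsomes with an NADPH-regenerating system, shaken at 37 °C. Centrifuged, then parent compound quantified by reverse-phase HPLC with UV detection at 215 nm. Turnover (% parent lost) taken from the peak-area difference versus a control incubation lacking NADPH regeneration.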

Mustela putorius furo [4] = assay: Compound was evaluated in vivo for its antiemetic activity in ferret, which was administered subcutaneously 90 minutes before (90 ptt) induction of emesis; type: functional
Summary of the method: (§2)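 Adult male ferrets (1.0–1.7 kg), whole-body X-irradiation at 2 Gy over about 5 min. Antagonist given sc 90 min before irradiation or immediately after it. Retches and vomits counted. ID90 is the lowest dose giving ≥90% inhibition of emesis versus untreated irradiated controls; n per group reported.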

Mustela putorius furo [5] = assay: Compound was evaluated in vivo for its antiemetic activity in ferret, which was administered subcutaneously immediately after (0 ptt) induction of emesis; type: functional; summary of the method: as §2
Substance-P receptor = Substance-P receptor (Homo sapiens, UniProt P25103); assay: Binding affinity to Tachykinin receptor 1 stably expressed in chinese hamster ovary (CHO) cells; type: cell-based
Substance-P receptor, sequence (P25103 whole entry): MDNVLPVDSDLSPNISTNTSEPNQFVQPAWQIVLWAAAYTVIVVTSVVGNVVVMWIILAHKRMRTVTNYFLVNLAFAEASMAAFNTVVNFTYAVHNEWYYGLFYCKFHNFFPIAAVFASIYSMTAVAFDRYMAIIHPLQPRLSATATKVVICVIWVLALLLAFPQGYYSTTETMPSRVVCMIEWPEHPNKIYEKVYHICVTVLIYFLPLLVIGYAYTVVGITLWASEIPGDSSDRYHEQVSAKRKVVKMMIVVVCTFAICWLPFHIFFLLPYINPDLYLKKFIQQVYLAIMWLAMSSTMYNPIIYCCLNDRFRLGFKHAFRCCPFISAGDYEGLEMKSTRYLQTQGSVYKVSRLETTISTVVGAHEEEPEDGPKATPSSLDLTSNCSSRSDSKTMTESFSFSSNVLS
Summary of the method: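 Membranes from CHO cells stably expressing human NK1 receptor, grown in DMEM/F12 with 10% FCS and 4 mM glutamine. Incubated 40 min at 22 °C with 0.7–1.0 nM [3H]substance P (final) in HEPES 50 mM/3 mM MnCl2, pH 7.4, 3 µg protein.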

[6] = Lipophilicity; type: physicochemical; conditions: octanol/water
Mustela putorius furo [7] = assay: Compound was evaluated in vivo for its antiemetic activity in ferret, which was administered subcutaneously 90 minutes before (90 ptt) induction of emesis;>80% inhibition observed; type: functional
[8] = tested on: Substance-P receptor (Meriones unguiculatus); assay: Compound was evaluated for its ex vivo binding affinity towards substance P receptor measured 15 minutes post administration to gerbil; conditions: Gerbillinae

Compound	logD [1]	clearance [2] [mL/min/kg]	bioavailability [3] [%]	Metabolic turnover (Canis familiaris) [%]	ID90 (Mustela putorius furo [4]) [mg/kg]	ID90 (Mustela putorius furo [5]) [mg/kg]	Ki (Substance-P receptor) [nM]	logD [6]	ID90 (Mustela putorius furo [7]) [mg/kg]	ED50 [8] [mg/kg]
COc1ccc(-n2cnnn2)cc1CN[C@H]1CCCN[C@H]1c1ccccc1	0.8	24	76	51	0.1	0.1	0.0501			
COc1ccccc1CN[C@H]1CCCN[C@H]1c1ccccc1 [CP-99994]		94	< 10	100		1		1.4	1	
COc1ccc(-c2nnnn2C)cc1CN[C@H]1CCCN[C@H]1c1ccccc1				27	>3		0.2	0.5		
COc1ccc(-c2nccn2C)cc1CN[C@H]1CCCN[C@H]1c1ccccc1				90	>3		2	1.2		
COc1ccc(-c2nnn(C)n2)cc1CN[C@H]1CCCN[C@H]1c1ccccc1				63	>3		2.51	1.4		
COc1ccc(-c2ccco2)cc1CN[C@H]1CCCN[C@H]1c1ccccc1				100	>3		0.501	3		
COc1ccc(-n2ncnn2)cc1CN[C@H]1CCCN[C@H]1c1ccccc1	0.8			65	>1		0.126			
COc1ccc(S(C)(=O)=O)cc1CN[C@H]1CCCN[C@H]1c1ccccc1		23	42	25	>10	>10	0.501	0.2		> 0.3
COc1ccc(-c2ccncc2)cc1CN[C@H]1CCCN[C@H]1c1ccccc1				98		0.3	0.0631	2.2		
COc1ccc(F)cc1CN[C@H]1CCCN[C@H]1c1ccccc1						3	0.158	1.8		
COc1ccc(-c2ccsc2)cc1CN[C@H]1CCCN[C@H]1c1ccccc1				92		>3	0.0316	3.1		
COc1ccc(-c2nccs2)cc1CN[C@H]1CCCN[C@H]1c1ccccc1				61		>3	0.794	2.3		
COc1ccc(-c2ccoc2)cc1CN[C@H]1CCCN[C@H]1c1ccccc1		45	< 10	85	0.3	0.3	0.0631	2.5		
COc1ccc(Br)cc1CN[C@H]1CCCN[C@H]1c1ccccc1				60			0.0501	2.5		
COc1ccc(SC)cc1CN[C@H]1CCCN[C@H]1c1ccccc1				94		1	0.0794	2		
COc1ccc(-c2c(C)nn(C)c2C)cc1CN[C@H]1CCCN[C@H]1c1ccccc1				82			0.794	2.3		
COc1ccc(-c2c(C)noc2C)cc1CN[C@H]1CCCN[C@H]1c1ccccc1				92	1		0.0501	2.3		
COc1ccc(-c2cncnc2)cc1CN[C@H]1CCCN[C@H]1c1ccccc1				36	>3	3	0.158	1.4		
COc1ccc(-n2cncn2)cc1CN[C@H]1CCCN[C@H]1c1ccccc1				55	>3	3	0.158	1.2		
